Test results taken from the RNAGym collection of RNA variant scans (doi:10.1126/science.aae0568).
Fewer inactive variants are shown than the library holds.

B1: tRNA (parent)
chain: GUUCCGUUGGCGUAAUGGUAACGCGUCUCCCUCCUAAGGAGAAGACUGCGGGUUCGAGUCCCGUACGGAACG

Variants of: B1
Experiment: yeast fitness relative to wild type (ratio to wild type); higher = fitter; tRNA-Arg(CCU), competitive growth, 37 C, YPD
Method in brief: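 For this measurement, the tRNA-Arg(CCU) gene was varied by chemical synthesis at a 3% per-site mutation rate across 69 sites, and each variant was placed at the native genomic locus in Saccharomyces cerevisiae. The pooled strains went through a 24-hour competition in YPD at 37°C in six parallel replicates, with amplicons from start and end populations read by 100-nucleotide paired-end sequencing. Darwinian fitness relative to wild type followed from the change in each genotype's frequency. Genotypes needed ≥ 100 starting reads, and estimates < 0.5 were set to 0.5.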
With U2G C30A U35G G51C the yeast fitness was ≤ 0.5.
Variant U2C G50C has a yeast fitness of 0.733.
For U2C G50U, the yeast fitness was 0.825.
In the case of U2G G17C C33U U47A A69U, the yeast fitness is reported as ≤ 0.5.
U3A A20U G67U gave a yeast fitness of 0.598.
Variant U2G C11G A20U C24G has a yeast fitness of 0.534.
With U2G C11G A20U C24G G51A C60G G68C the yeast fitness was ≤ 0.5.
U3A C30U gave a yeast fitness of 0.822.
With U3A G38C G41C A65G the yeast fitness was 0.78.
Variant U3A A14G C46G has a yeast fitness of 0.62.
In the case of U2G G17A C24U A36U A37U A70U, the yeast fitness is reported as ≤ 0.5.
With U2G G12A C55U C61A the yeast fitness was ≤ 0.5.
U2G U32C C33G C62U gave a yeast fitness of 0.535.
U3A A36U A43G G52C G63A G67U A70C gave a yeast fitness of 0.557.
In the case of U3A U7A A43C G56A, the yeast fitness is reported as ≤ 0.5.
With U2G G25C C27G C34U U35A G38A U59A the yeast fitness was ≤ 0.5.
Variant U2G C27U C46U has a yeast fitness of 0.999.
With U2G A15C G17C C22G C24A C31A G67C the yeast fitness was 0.579.
With U2G C29G C49G the yeast fitness was ≤ 0.5.
U2C G56A A65G gave a yeast fitness of 1.27.
In the case of U2G C5A C55U C61A, the yeast fitness is reported as ≤ 0.5.
For U3A C22U G39A C66U A69C, the yeast fitness was ≤ 0.5.
In the case of U3A C11U U13A G17C G18C A36C, the yeast fitness is reported as ≤ 0.5.
For U3A C27G C31U C33U A42C G58C, the yeast fitness was ≤ 0.5.
With U2C U47A C49A the yeast fitness was ≤ 0.5.
With U3A A40G A42G A57C C66U the yeast fitness was ≤ 0.5.
Variant U3A G6C has a yeast fitness of 0.662.
Work on U3A C61U yielded a yeast fitness of 0.924.
With U2G C4A C22U U28G A42U C61U the yeast fitness was ≤ 0.5.
With U2G C11G U19C A20G C24U C31G the yeast fitness was ≤ 0.5.
In the case of U3A C4G A43G, the yeast fitness is reported as ≤ 0.5.
In the case of U2C U13C C27A C61U, the yeast fitness is reported as ≤ 0.5.
For U2G U16G C27A A36C G51A, the yeast fitness was 0.536.
Variant U3A A65C has a yeast fitness of 0.879.
With U2G C11G G38C G44A C62U U64C the yeast fitness was ≤ 0.5.
With U2G A20C G48C the yeast fitness was ≤ 0.5.
With U3A G6A U16A C24G A37U C49U G67A the yeast fitness was ≤ 0.5.
In the case of U2G U54C C66U, the yeast fitness is reported as ≤ 0.5.
In the case of U3A C5G U35A A40U C46G U53A, the yeast fitness is reported as 0.583.
For U3A G10C A57G C66U, the yeast fitness was ≤ 0.5.
In the case of U2G C11G, the yeast fitness is reported as 0.703.
U3A A37C C62U showed a yeast fitness of 0.529.
With U3A C4G U8A C24G U53C G58A the yeast fitness was ≤ 0.5.
For U3A C4G U8A C34U, the yeast fitness was ≤ 0.5.
For U3A C30G C33U C55U, the yeast fitness was ≤ 0.5.
For U3A A15C G44A A57U, the yeast fitness was ≤ 0.5.
With U2C C46U U64A the yeast fitness was 0.688.
In the case of U3A C5A U8G G10A C31U U47C, the yeast fitness is reported as 0.632.
U2C U47A C62U showed a yeast fitness of 0.531.
With U2C G17C G23C G25C U35A A42U C66U the yeast fitness was ≤ 0.5.
In the case of U2G A14G C27G G52C, the yeast fitness is reported as ≤ 0.5.
With U3A C4A U8C C29G A37C A69C the yeast fitness was ≤ 0.5.
For U3A G67A, the yeast fitness was 0.684.
With U2G A21U A36U A45U A65U A70U the yeast fitness was ≤ 0.5.
In the case of U3A C5A A45C G50C C61U G68A, the yeast fitness is reported as ≤ 0.5.
In the case of U3A C11U A65C, the yeast fitness is reported as 0.61.
In the case of U3A G9C C46G, the yeast fitness is reported as 0.533.
In the case of U2G G18A C27A C30U, the yeast fitness is reported as ≤ 0.5.
For U2G C60U C61A G67C, the yeast fitness was ≤ 0.5.
With U2G A14C A65C the yeast fitness was ≤ 0.5.
For U2G C11A C24A U26A G44C G68A, the yeast fitness was ≤ 0.5.
Variant U2C G48C has a yeast fitness of 1.11.
With U2C U7G A15G A45U G50A A57C the yeast fitness was ≤ 0.5.
For U2C U35G G52A, the yeast fitness was ≤ 0.5.
With U2G C22A G25A the yeast fitness was 0.639.
In the case of U2G C33U C34G U59A, the yeast fitness is reported as ≤ 0.5.
With U2G A21C C22U A70U the yeast fitness was ≤ 0.5.
With U3A C62U G63C the yeast fitness was ≤ 0.5.
U2G C11U A20C A70C showed a yeast fitness of 0.667.
With U2C C49U G56C the yeast fitness was ≤ 0.5.
With U2G C11G A20U C24G C60G G68C the yeast fitness was 0.518.
With U3A A36U A37G the yeast fitness was ≤ 0.5.
For U3A C4U U8A G10A A21G U53A A65C A70G, the yeast fitness was ≤ 0.5.
With U2C G9A C31A C49A U59A C61G the yeast fitness was ≤ 0.5.
U2C U26C gave a yeast fitness of 0.947.
With U2G C31G A57U A65G the yeast fitness was ≤ 0.5.
In the case of U2C U13A U19C C55A A69C, the yeast fitness is reported as ≤ 0.5.
In the case of U3A C5A G6C A15G U16A U26G G38C U54A, the yeast fitness is reported as ≤ 0.5.
With U3A C27A C29G A65G the yeast fitness was ≤ 0.5.
For U2C U16C C46G C62G, the yeast fitness was ≤ 0.5.
Variant U3A C4U U32C U64C has a yeast fitness of 0.877.
For U3A C5U A42G G52C A57G, the yeast fitness was ≤ 0.5.
With U3A C24G A69C the yeast fitness was ≤ 0.5.
